Experimental data from ChEMBL document CHEMBL1141646, “Microwave-assisted synthesis and antimicrobial activities of flavonoid derivatives” (Bioorg Med Chem Lett, 2008).
≈ marks a conversion by molar mass, not a printed value. Calls of active or inactive are those of the source. The calls are words filed in the database; no cut-off is given here.

Key:
Type in all cases: functional, organism-based
Aspergillus niger = assay: Antifungal activity against Aspergillus niger NCTC 275 after 4 days; conditions: NCTC 275, 96 h
Outline: (§1)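 Compounds were incorporated into agar medium at final concentrations of 200, 100, 50 and 10 µg/mL. A disc of fungal mycelium was placed at the centre of each Petri dish. Plates were incubated at 37 °C until the control plates reached full growth (4 days). Inhibition diameter was then measured and IC50 derived. Values are means of replicates.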

Fusarium oxysporum = assay: Antifungal activity against Fusarium oxysporum after 4 days; conditions: 96 h; outline: as §1
Staphylococcus aureus [1] = assay: Antibacterial activity against methicillin-resistant Staphylococcus aureus NCTC 10442 by paper disc diffusion method
Escherichia coli = assay: Antibacterial activity against Escherichia coli by paper disc diffusion method
Staphylococcus aureus [2] = assay: Antibacterial activity against methicillin-resistant Staphylococcus aureus NCTC 10442 assessed as protein content after 3 hrs by bradford method; conditions: NCTC 10442, 3 h
Outline: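 MRSA exposed to compounds dissolved in DMSO, with a DMSO-only negative control and gentamycin at the same concentrations in sterile water as positive control. Incubated 3 h at 37 °C; growth read as protein content by the Bradford method and plotted against compound concentration.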

| SMILES | IC50 (Aspergillus niger) [µg/mL] | IC50 (Fusarium oxysporum) [µg/mL] | Activity (Staphylococcus aureus [1]) | Activity (Escherichia coli) | IC50 (Staphylococcus aureus [2]) [µg/mL] |
| --- | --- | --- | --- | --- | --- |
| O=c1cc(-c2ccc(Cl)cc2)oc2ccc(Br)cc12 | 157 (≈ 469 µM) | 282 (≈ 840 µM) |  |  |  |
| COc1ccc2c(=O)cc(-c3ccc(Br)cc3)oc2c1 | 28.2 (≈ 85.2 µM) | 176 (≈ 531 µM) |  |  |  |
| COc1ccc(-c2cc(=O)c3cc(Br)ccc3o2)cc1 | 83.4 (≈ 252 µM) | 2250 (≈ 6790 µM) |  |  |  |
| O=c1cc(C2CCCCC2)oc2ccc(Br)cc12 | 90.4 (≈ 294 µM) | 107 (≈ 347 µM) | Active | inactive | 12000 (≈ 39100 µM) |
| COc1ccc2oc(C3CCCCC3)cc(=O)c2c1 | 58.9 (≈ 228 µM) | 117 (≈ 452 µM) | Active | inactive | 69.6 (≈ 269 µM) |
| COc1ccc2oc(-c3cc(C(F)(F)F)cc(C(F)(F)F)c3)cc(=O)c2c1 | 93.4 (≈ 241 µM) | 177 (≈ 457 µM) |  |  |  |
| COc1ccc2oc(-c3ccc(Cl)cc3)cc(=O)c2c1 | 41.9 (≈ 146 µM) | 1430 (≈ 4980 µM) |  |  |  |
| COc1ccc2c(=O)cc(-c3cc(Cl)cc(Cl)c3)oc2c1 | 178 (≈ 553 µM) | 10600 (≈ 33000 µM) |  |  |  |
| O=c1cc(-c2cc(C(F)(F)F)cc(C(F)(F)F)c2)oc2ccc(Br)cc12 | 60.3 (≈ 138 µM) | 65.2 (≈ 149 µM) |  |  |  |
| O=c1cc(-c2ccc(F)cc2)oc2ccc(Br)cc12 | 142 (≈ 444 µM) | 682 (≈ 2140 µM) |  |  |  |
| O=c1cc(-c2ccccc2)oc2ccc(Br)cc12 [6-BROMOFLAVONE] | 77.1 (≈ 256 µM) | 26900 (≈ 89400 µM) |  |  |  |
